The values that follow come from ChEMBL document CHEMBL1138925, “Design and synthesis of orally active pyrrolidin-2-one-based factor Xa inhibitors” (Bioorg Med Chem Lett, 2006).

Data set [1] can be described thus: Plasma clearance in Han Wistar rat at 1 mg/kg, iv and 2.5 mg/kg, po. In kind it is ADME, organism-based. The essentials: (§1)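 Male Han Wistar rats were given an intravenous bolus at a nominal 1 mg/kg, or oral gavage at a nominal 2.5 mg/kg.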
Data set [2] in a line: Half life in Han Wistar rat at 1 mg/kg, iv and 2.5 mg/kg, po. In kind it is ADME, organism-based. The conditions noted are these: in vivo. The essentials: as §1
A short description of data set [3]: Volume of distribution in Han Wistar rat at 1 mg/kg, iv and 2.5 mg/kg, po. In kind it is ADME, organism-based. The conditions noted are these: in vivo, read-out: Vss. The essentials: as §1
A short description of data set [4]: Lipophilicity, log D by CHI assay at pH 7.4. The note with it: buffer, read-out: Log D. It counts as physicochemical.
Data set [5] is described as follows: Oral bioavailability in Beagle dog at 1 mg/kg, iv and 1 mg/kg, po. It counts as ADME, organism-based, Canis lupus familiaris. The note with it: in vivo.
Data set [6] in a line: Half life in Beagle dog at 1 mg/kg, iv and 1 mg/kg, po. It counts as ADME, organism-based, Canis lupus familiaris. The conditions noted are these: in vivo.
The nature of data set [7]: Volume of distribution in Beagle dog at 1 mg/kg, iv and 1 mg/kg, po. It counts as ADME, organism-based, Canis lupus familiaris. The conditions noted are these: in vivo, read-out: Vss.
Data set [8] in a line: Oral bioavailability in Han Wistar rat at 1 mg/kg, iv and 2.5 mg/kg, po. It counts as ADME, organism-based. The conditions noted are these: in vivo. In outline:
as §1

A short description of data set [9]: Plasma clearance in Beagle dog at 1 mg/kg, iv and 1 mg/kg, po. In kind it is ADME, organism-based, Canis lupus familiaris.

As usually defined, the half-life is how long it takes for the measured level to halve. A high value points to slow loss. In data set [1], `C[C@@H](C(=O)N1CCOCC1)N1CC[C@H](N(CC(N)=O)S(=O)(=O)c2ccc3cc(Cl)ccc3c2)C1=O` had a clearance of 24 mL/min/kg. The half-life in data set [2] was 18 min. The Vd in data set [3] stood at 0.5 L/kg.

The compound `C[C@@H](C(=O)N1CCOCC1)N1CC[C@H](N(CC(=O)O)S(=O)(=O)c2ccc3cc(Cl)ccc3c2)C1=O` yielded a clearance in data set [1] of 37 mL/min/kg. The same compound showed a half-life in [2] of 12 min. Moreover, the Vd in data set [3] was 0.3 L/kg.

`C[C@@H](C(=O)N1CC2CCC1CC2)N1CC[C@H](NS(=O)(=O)c2ccc3cc(Cl)ccc3c2)C1=O`: the chromatographic logD in [4] is 2.94.

Regarding `C[C@@H](C(=O)N1CCOCC1)N1CC[C@H](N(C)S(=O)(=O)c2ccc3cc(Cl)ccc3c2)C1=O`, in data set [1], the clearance stood at 15 mL/min/kg. In data set [2], this compound showed a half-life of 30 min. Further, the Vd in [3] worked out at 0.4 L/kg.

The bioavailability is the share of a dose that reaches the circulation, judged against a reference dose that is usually intravenous. A low value points to little systemic uptake. Turning to `C[C@@H](C(=O)N1CCOCC1)N1CC[C@H](NS(=O)(=O)c2ccc3cc(Cl)ccc3c2)C1=O`, the figures for the clearance in [1] and in data set [9] were 13 mL/min/kg and 2.7 mL/min/kg, respectively. Further, the bioavailability in data set [5] was determined as 100%; in [8], 85%. Moreover, in data set [4], the chromatographic logD turned out to be 2.2. The half-life in data set [2] was 54 min; in data set [6], 126 min. Besides, the Vd in data set [3] was 0.6 L/kg; in data set [7], 0.44 L/kg.

For `C[C@@H](C(=O)N1CC2CNCC(C2)C1)N1CC[C@H](NS(=O)(=O)c2ccc3cc(Cl)ccc3c2)C1=O`, the chromatographic logD in data set [4] turned out to be 1.47.

As for `CCC(=O)CN([C@H]1CCN([C@@H](C)C(=O)N2CCOCC2)C1=O)S(=O)(=O)c1ccc2cc(Cl)ccc2c1`, the clearance in data set [1] amounted to 37 mL/min/kg. In addition, in data set [2], the half-life was 30 min. The Vd in [3] worked out at 1.1 L/kg.
